Results collected from several papers.
Mode: inhibitor
rep main protease: Replicase polyprotein 1ab, main protease (rep, Severe acute respiratory syndrome coronavirus 2, UniProt P0DTD1)
rep papain-like protease: Replicase polyprotein 1ab, papain-like protease (rep, Severe acute respiratory syndrome coronavirus 2, UniProt P0DTD1)
rep methyltransferase: Replicase polyprotein 1ab, methyltransferase (rep, Severe acute respiratory syndrome coronavirus 2, UniProt P0DTD1)

| SMILES | target | read-out | method | pH | IC50 |
| --- | --- | --- | --- | --- | --- |
| COc1cc(C[C@@H](C)[C@@H](C)Cc2ccc(O)c(OC)c2)ccc1O | rep main protease | enzyme activity | FRET |  | 4.12 µM |
| CCOc1cc(C(Nc2cc(C)ccn2)c2ccc3cccnc3c2O)ccc1OC (stereo not drawn) | rep main protease | enzyme activity |  |  | 0.27 µM |
| Cc1coc2c1C(=O)C(=O)c1c-2ccc2c1CCCC2(C)C | rep papain-like protease | enzyme activity | FRET | pH 7.5 | 15.3 µM |
| CC(=O)N[C@@H](CS)C(=O)O | rep papain-like protease | enzyme activity |  |  | > 150 µM |
| [2H]C([2H])([2H])n1ncc2cc(/N=c3\[nH]c(=O)n(Cc4ncn(C)n4)c(=O)n3Cc3cc(F)c(F)cc3F)c(Cl)cc21 | rep main protease | enzyme activity | FRET |  | 3.53 µM |
| O=C(Cn1nnc2ccccc21)Nc1ccccc1N1CCc2sccc2C1 | rep main protease | enzyme activity |  |  | > 100 µM |
| NC(Cc1cc(O)c(O)cc1O)C(=O)O (racemic) | rep main protease | enzyme activity |  |  | > 20 µM |
| N#Cc1c(N)[nH]c2cc(/C=C/c3cccc(F)c3)ccc12 | rep papain-like protease | enzyme activity | fluorescence |  | > 100 µM |
| CC1(C)CC(=O)c2c(oc3c(Cl)cc(NS(=O)(=O)c4ccc5ccccc5c4)cc23)C1 | rep methyltransferase | enzyme activity |  |  | 87 µM |
| CN(C(=O)[C@H](Cc1ccccc1)NC(=O)OCc1ccccc1)N(C#N)CCC(N)=O | rep main protease | enzyme activity |  |  | 2.33 µM |
| CN1CCN(C(=O)c2ccc(-c3ccc4c(C=O)c(O)ccc4c3)s2)CC1 | rep main protease | enzyme activity |  |  | 1.3 µM |
| CC(C)c1nc(CN(C)C(=O)N[C@@H](CCN2CCOCC2)C(=O)N[C@H](CC[C@H](Cc2ccccc2)NC(=O)OCc2cncs2)Cc2ccccc2)cs1 | rep main protease | enzyme activity | luciferase |  | > 240 µM |
| Cc1ccc(-c2nc(N3CCN(C)CC3)s[n+]2-c2ccccc2)cc1 | rep main protease | enzyme activity |  |  | 0.534 µM |
| COc1ccc(O)c(C=NN2C(=O)c3ccccc3NC2c2cc(OC)ccc2O)c1 (stereo not drawn) | rep main protease | enzyme activity in cells |  |  | 6.5 µM |
| Oc1cc(O)c2c(c1)O[C@H](c1ccc(O)c(O)c1)[C@H](O)C2 | rep main protease | enzyme activity |  |  | 0.05 µM |
| COc1ccc2nc(NC(=O)CSc3nc4ccccc4c4nnnn34)sc2c1 | rep methyltransferase | enzyme activity |  |  | 44.8 µM |
| O=C(NCCCNc1nc(Nc2cccc(NC(=O)N3CCCC3)c2)ncc1I)c1cccs1 | rep main protease | enzyme activity |  |  | 8.7 µM |
| Cc1c(O)cccc1C(=O)N[C@@H](CSc1ccccc1)[C@H](O)CN1C[C@H]2CCCC[C@H]2C[C@H]1C(=O)NC(C)(C)C | rep main protease | enzyme activity in cells |  |  | > 10 µM |
| Cc1c[nH]c2ncc(C(=O)N[C@H]3[C@H](CNc4cc(=O)n5ccccc5n4)CCC34CCC4)cc12 | rep main protease | enzyme activity |  |  | 32.7 µM |
| CN(C)[C@@H]1C(O)=C(C(N)=O)C(=O)[C@@]2(O)C(O)=C3C(=O)c4c(O)cccc4[C@@](C)(O)[C@H]3[C@H](O)[C@@H]12 | rep main protease | enzyme activity | luciferase |  | > 240 µM |
| Nc1nc2nc[nH]c2c(=S)[nH]1 | rep papain-like protease | enzyme activity | FRET | pH 7.5 | > 60 µM |
| COC(=O)C1=C(C(=O)OC)C(c2ccc(Cl)cc2)c2sc(=O)[nH]c2S1 (stereo not drawn) | rep methyltransferase | enzyme activity |  |  | 74.9 µM |
| CC(C)[C@H](NC(=O)[C@H](CCCNC(=N)N)NC(=O)N[C@@H](Cc1ccccc1)C(=O)O)C(=O)N[C@H](C=O)CCCNC(=N)N | rep main protease | enzyme activity | FRET |  | 48.6 µM |

| SMILES | target | read-out | method | pH | IC50 |
| --- | --- | --- | --- | --- | --- |
| CCOc1nc2cccc(C(=O)O)c2n1Cc1ccc(-c2ccccc2-c2nnn[nH]2)cc1 | rep main protease | enzyme activity |  |  | > 240 µM |
| COc1cc(C[C@@H](C)[C@@H](C)Cc2cc(O)c(OC)c(OC)c2)cc(O)c1OC | rep papain-like protease | enzyme activity | FRET |  | 5.23 µM |
| Cc1cccc(C)c1OCC(=O)N[C@@H](Cc1ccccc1)[C@@H](O)C[C@H](Cc1ccccc1)NC(=O)[C@H](C(C)C)N1CCCNC1=O | rep main protease | enzyme activity | luciferase |  | > 240 µM |
| Clc1ccc(C(Cn2ccnc2)OCc2csc3c(Cl)cccc23)c(Cl)c1 (stereo not drawn) | rep main protease | enzyme activity in cells |  |  | 7.45 µM |
| c1ccc(-c2nc(N3CCOCC3)[s+]n2-c2ccccc2)cc1 | rep main protease | enzyme activity |  |  | 0.328 µM |
| O=c1oc2c(O)c(O)cc3c(=O)oc4c(O)c(O)cc1c4c23 | rep methyltransferase | enzyme activity |  |  | 22.9 µM |
| O=C(NC[C@@H]1c2ccccc2CCN1C(=O)/C=C/c1cn[nH]c1)c1cncc2ccc(F)cc12 | rep main protease | enzyme activity |  |  | 18.7 µM |
| c1ccc([Se][Se]c2ccccc2)cc1 | rep main protease | enzyme activity | FRET |  | 1.33 µM |
| Cc1nn(-c2ccc(Cl)cc2)c2c1C(c1ccc(Cl)c(Cl)c1)C(C#N)=C(N)O2 (stereo not drawn) | rep main protease | enzyme activity |  |  | 100 µM |
| O=C1C(Cl)=C(Cl)C(=O)C(Cl)=C1Cl | rep main protease | enzyme activity |  |  | 0.18 µM |
| C=C(c1ccc(C(=O)O)cc1)c1cc2c(cc1C)C(C)(C)CCC2(C)C | rep main protease | enzyme activity in cells |  |  | 20 µM |
| CCCCCCCCOc1ccccc1C(=O)Nc1ccc(C(=O)OCC[N+](C)(CC)CC)cc1 | rep methyltransferase | enzyme activity |  |  | 39.3 µM |
| COc1ccc(-c2nc(NC(=O)c3ccc(C)c(F)c3)n[nH]2)cc1OC | rep main protease | enzyme activity |  |  | 0.47 µM |
| Oc1ccc2ccccc2c1SSc1c(O)ccc2ccccc12 | rep main protease | enzyme activity |  |  | 0.5 µM |
| CN(C(=O)[C@H](Cc1ccccc1)NC(=O)[C@@H](NC(=O)OCc1ccccc1)C(C)(C)C)N(C#N)CCC(N)=O | rep main protease | enzyme activity |  |  | 0.236 µM |
| COC(=O)C1=C(C)NC(C)=C(C(=O)OCCN2CCN(C(c3ccccc3)c3ccccc3)CC2)C1c1cccc([N+](=O)[O-])c1 (stereo not drawn) | rep main protease | enzyme activity | luciferase |  | > 240 µM |
| CC(C)=CCOc1ccc(/C=C/C(=O)c2ccc(OCC=C(C)C)cc2OCC(=O)O)cc1 | rep methyltransferase | enzyme activity |  |  | 37.6 µM |
| CCOc1ccc(Nc2nc(-c3c(C)nc4ccccn34)cs2)cc1 | rep main protease | enzyme activity |  |  | 5.05 µM |
| CCOc1nc2cccc(C(=O)OC(C)OC(=O)OC3CCCCC3)c2n1Cc1ccc(-c2ccccc2-c2nn[nH]n2)cc1 (stereo not drawn) | rep methyltransferase | enzyme activity |  |  | 30 µM |
| COc1cc(Br)cc(C=NN2C(=O)c3ccccc3NC2c2cc(Br)cc(OC)c2O)c1O (stereo not drawn) | rep main protease | enzyme activity in cells |  |  | > 40 µM |
| Cc1ccc(C(=O)Nc2ccc(S(=O)(=O)O)c3cc(S(=O)(=O)O)cc(S(=O)(=O)O)c23)cc1NC(=O)c1cccc(NC(=O)Nc2cccc(C(=O)Nc3cc(C(=O)Nc4ccc(S(=O)(=O)O)c5cc(S(=O)(=O)O)cc(S(=O)(=O)O)c45)ccc3C)c2)c1 | rep methyltransferase | enzyme activity |  |  | 105 µM |
| COC(=O)N[C@H](C(=O)N[C@@H](Cc1ccccc1)[C@@H](O)CN(Cc1ccc(-c2ccccn2)cc1)NC(=O)[C@@H](NC(=O)OC)C(C)(C)C)C(C)(C)C | rep main protease | enzyme activity | luciferase |  | > 240 µM |
